# APJ ag: agonists of human APJ apelin receptor | CHO-K1 APJ PathHunter beta-arrestin, luminescence; 0% DMSO wells, 100% apelin | activation, % at 20 µM | actives 0.11% (n = 330,000);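 active = activation more than six SD over the plate average, tested at 20 µM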;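 also: 0% = DMSO alone and 100% = apelin-13 at 10 nM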
#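 Material: engineered CHO-K1 APJ arrestin reporter cells; amount: 1000 CHO-K1 reporter cells seeded per well; incubation: compound stimulation 90 min at 25 °C, detection 60 min; signal: luminescent beta-gal fragment complementation, chemiluminescent substrate; read-out basis: APJ agonist activity; controls: DMSO-only wells as negative, 10 nM Apelin-13 as positive control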
# APJ antag: blocks the human apelin receptor APJ | P35414 | CHO-K1 APJ beta-arrestin complementation, luminescence | inhibition, % at 20 µM | actives 0.32% (n = 330,000);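 active = inhibition above about 40% at 20 µM, limit read from the data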;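 also: cells challenged with 10 nM apelin-13 agonist together with compound; plate controls were apelin-13 plus DMSO wells for no effect and DMSO wells lacking apelin-13 for full effect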
# CCR6 antagonist: CCR6 (human) receptor antagonism; CHO-K1 CCR6 PathHunter beta-arrestin, luminescence, CCL20-stimulated; P51684; actives 0.49% (n = 340,000); inhibition, % at 20 µM; AID 493098;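 active = compounds whose inhibition of the agonist-driven luminescence signal at 20 µM reaches about 50%, limit read from the data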;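 also: cells stimulated with CCL20 at 14 nM final; plate controls were DMSO with CCL20 for no effect and DMSO without agonist for full effect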
# APOBEC3G inh: blocks human APOBEC3G single-stranded DNA deamination. Q9HC16. recombinant A3G, ssDNA deamination FAM/TAMRA fluorescence. inhibition, % at 20 µM. actives 0.28% (n = 330,000). AID 493012;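 active = inhibition of at least 40% at 20 µM, with no more than 30% in the related APOBEC3A deaminase screen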;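 also: plate controls were DMSO wells with A3G for no effect and wells lacking A3G enzyme for full effect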
# Target sequence (Q9HC16 whole entry, looked up): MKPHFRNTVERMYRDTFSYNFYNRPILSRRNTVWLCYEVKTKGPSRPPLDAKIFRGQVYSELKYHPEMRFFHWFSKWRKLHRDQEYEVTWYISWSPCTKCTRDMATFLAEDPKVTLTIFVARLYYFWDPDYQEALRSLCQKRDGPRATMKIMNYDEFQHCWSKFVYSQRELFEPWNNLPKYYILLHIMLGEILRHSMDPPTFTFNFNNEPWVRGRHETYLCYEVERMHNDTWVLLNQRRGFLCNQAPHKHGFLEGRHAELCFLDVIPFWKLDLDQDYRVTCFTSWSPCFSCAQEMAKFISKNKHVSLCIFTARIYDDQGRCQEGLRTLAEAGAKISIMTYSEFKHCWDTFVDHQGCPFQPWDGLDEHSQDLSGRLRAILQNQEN
# A3A deaminase: inhibitors of human APOBEC3A DNA deaminase; P31941; recombinant A3A, FAM/TAMRA ssDNA deamination fluorescence; inhibition, % at 20 µM; actives 0.41% (n = 330,000); AID 493011;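 active = at least 40% inhibition at 20 µM here, with at most 30% in a related deaminase screen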;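 also: plate controls were A3A with DMSO for no effect and wells lacking A3A enzyme for full effect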
# Target sequence (P31941 whole entry, looked up): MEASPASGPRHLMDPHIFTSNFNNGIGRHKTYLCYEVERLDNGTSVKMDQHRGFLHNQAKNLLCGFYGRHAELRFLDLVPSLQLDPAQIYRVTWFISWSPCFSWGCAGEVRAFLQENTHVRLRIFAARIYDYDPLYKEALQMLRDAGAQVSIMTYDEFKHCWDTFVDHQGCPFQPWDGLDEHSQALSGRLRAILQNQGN
# CXCR6 inh: CXCR6 (human) receptor inhibition; inhibition, % at 20 µM; CHO-K1 PathHunter CXCR6 beta-arrestin, luminescence; O00574; AID 602244; actives 0.36% (n = 360,000); in the data active = inhibition above about 34%, passing the limit was not always enough;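 also: antagonist mode with CXCL16 agonist at 10 nM final; 0% = 10 nM CXCL16 with DMSO and 100% = unstimulated wells without agonist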
# Numbers without * were called inactive; . = no result given. This is a sample that favours compounds with a hit; in the whole collection about 1.4% have one here.
SMILES,APJ ag,APJ antag,CCR6 antagonist,APOBEC3G inh,A3A deaminase,CXCR6 inh
CCCCNC(=S)NNC(=O)c1cc(-c2cccnc2)nc2ccccc12,-9.3,-0.3,53.6*,-4.5,-2.1,21.7
O=Nc1c(-c2c(O)[nH]c3cc(Br)ccc23)[nH]c2ccccc12,-1.8,36.2,74.5*,7.1,5.9,60.6*
CCc1nc2c(OCCn3cccc3)cccn2c1N(C)C(=O)c1ccc(C)cc1,.,.,.,.,.,4.3
CCOC(=O)Cn1c(=NC(=O)c2ccc([N+](=O)[O-])s2)sc2ccccc21,2.0,-63.7,54.1*,-8.8,-3.3,8.2
COc1ccc(NC(=O)C2Cc3c(-c4cccc(C(C)=O)c4)ccnc3O2)cc1 (stereo unspecified),.,.,.,.,.,3.8
Cc1ccc(S(=O)(=O)c2ccc([N+](=O)[O-])o2)cc1,.,.,103.1*,.,.,97.3*
COCCOC(=O)c1c(N)n(CCCN2CCOCC2)c2nc3ccccc3nc12,-5.2,-5.8,5.1,-6.8,-0.9,7.9
C#CCOCCOCCOCCNc1nc(N2CCN(C(=O)CCCCCCCCCCNC(=O)[C@H]([C@@H](C)CC)n3cc(CCCCN=C(N)N)nn3)CC2)nc(N2CCN(C(=O)CCCCCCCCCCNC(=O)[C@H](CO)n3cc(CCCCCN)nn3)CC2)n1,3.0,13.7,-26.7,-11.2,-8.7,61.3*
O=C(NC(=S)Nc1ccccc1Cl)c1cncc(C#Cc2ccccc2)c1,-3.1,29.0,46.0,-6.1,-1.9,30.8
O=[N+]([O-])c1ccc2[nH]c(O)c(N=NC(=S)Nc3cccnc3)c2c1,-4.1,34.2,69.7*,-1.9,-3.1,42.2*
CCOc1ccc(N=C/C=C/c2ccccc2)c(O)c1,6.5,-12.2,52.3*,0.2,1.7,-5.2
Cc1c(CCOC(=O)c2ccc(Cl)cc2Cl)sc[n+]1CC(=O)c1ccc(Br)cc1,-7.1,14.7,37.8,-2.1,-0.8,0.1
CN(C)c1cccc(N=C2C=C(N3CCOCC3)CC(C)(C)C2)c1,-0.9,13.0,14.1,11.4,24.9,-2.1
CCS(=O)(=O)c1ccc(OC)c(N=Nc2ccc(O)c3ncccc23)c1,-7.6,21.9,10.1,10.5,27.4,4.3
Oc1c(Br)cc(Br)cc1C=Nc1ccc2[nH]ncc2c1,14.3*,-103.3,8.8,2.7,11.6,10.3
CC1(C(=O)Nc2ccccc2)Cc2c(-c3cccc(C(F)(F)F)c3)ccnc2O1 (stereo unspecified),.,.,.,.,.,21.2
Cc1ccc2nc(Nc3ccc(Cl)cc3)c3nncn3c2c1,-3.1,-2.4,-18.1,-2.8,0.2,-3.4
CC(C)c1ccc(C2CC(=O)c3cnc(N4CCc5ccccc5C4)nc3C2)cc1 (stereo unspecified),1.2,15.0,0.9,-3.2,0.6,6.3
O=C(Nc1cc(S(=O)(=O)N2CCOCC2)ccc1O)c1ccc(S(=O)(=O)N2CCCCC2)cc1,-1.2,-7.5,6.1,-4.7,-0.2,3.5
COc1ccc(-c2sc(NC(=O)c3ccc(C)cc3)nc2-c2ccc([N+](=O)[O-])cc2)cc1,-1.8,14.2,52.3*,-3.1,0.2,19.8
COCCNC(=O)/C(C#N)=C/c1ccc(N2CCOCC2)o1,-0.3,0.4,19.1,-1.8,0.6,52.1*
O=C(O)c1cc(O)c2c(c1)[C@@H]([C@H]1c3cc(C(=O)O)cc(O)c3C(=O)c3c(O[C@@H]4O[C@H](CO)[C@@H](O)[C@H](O)[C@H]4O)cccc31)c1cccc(OC3O[C@H](CO)[C@@H](O)[C@H](O)[C@H]3O)c1C2=O (stereo partly specified),4.2,21.9,79.1*,88.5,98.2,-9.9
CC(=O)Oc1ccc(N2C(=O)c3cccc4c([N+](=O)[O-])ccc(c34)C2=O)cc1,-1.5,33.7,65.2*,-1.8,-1.2,15.9
Cc1ccc(-c2nc(SC(C)C(=O)NC3CC3)n[nH]2)cc1 (stereo unspecified),.,.,.,.,.,-2.7
CCOC(=O)N(C)C[C@@H]1OCc2cnnn2CCCC(=O)N([C@H](C)CO)C[C@@H]1C,.,.,.,.,.,-5.2
SMILES,APJ ag,APJ antag,CCR6 antagonist,APOBEC3G inh,A3A deaminase,CXCR6 inh
Cc1c(C(=O)Nc2nccs2)sc2nc(-c3cccs3)cc(C(F)(F)F)c12,-6.0,28.7,53.4*,-5.6,-3.6,32.9
CC(CC(=O)Nc1nccs1)c1ccccc1 (stereo unspecified),1.3,7.2,-1.8,-4.7,-2.1,10.7
Nc1nc2c(s1)CCc1c-2cnn1-c1ccccc1,3.1,-35.6,21.9,53.8*,-2.9,-8.4
CC(C)(C)C(=O)/C(=C\c1ccc([N+](=O)[O-])cc1)n1cncn1,-6.7,69.8*,.,2.2,2.0,.
NNC(=O)C1COc2cc3ccccc3cc2O1 (stereo unspecified),-1.2,-2.4,3.2,-0.1,60.5*,4.5
CCCCCCCCSC1=CC(=O)C(OC)=C(OC)C1=O,.,.,.,.,.,39.1*
COc1ccc(CCNC(=O)CN2c3cccc4cccc(c34)S2(=O)=O)cc1OC,-2.2,0.7,22.0,-3.0,-3.2,2.3
COc1cc(C(=O)O/N=C(\N)Cc2ccc([N+](=O)[O-])cc2)cc(OC)c1OC,12.8,-53.0,-23.1,-10.4,-3.9,-15.0
Cc1ccc(/C=C/C(=O)NCCc2ccccc2)o1,-2.9,14.7,83.2*,8.1,3.5,6.7
CCN(CC)CCCN1C(=O)C(O)=C(C(=O)c2ccco2)C1c1ccc(OC(C)C)cc1 (stereo unspecified),2.0,-15.0,92.6*,-3.6,-2.2,0.8
CC(=NNc1nc2ccccc2s1)c1ccncn1,.,.,54.1*,.,.,45.3*
C=CCc1cccc(CNn2cnnc2)c1O,-4.2,15.7,20.5,-9.4,-3.9,61.5*
COc1ccc(NC(=S)NC(NC(=O)c2ccccc2Cl)C(Cl)(Cl)Cl)c([N+](=O)[O-])c1 (stereo unspecified),0.3,22.3,56.1*,-1.5,0.2,33.7
O=C(NC(=S)Nc1ccccc1Cl)c1cncc(Br)c1,-3.9,17.5,51.8*,-5.9,-3.3,33.9
Cc1[nH]c2ccccc2c1CC#N,-1.6,11.8,11.1,-9.7,-3.6,1.5
COc1cc[n+]([O-])cc1[N+](=O)[O-],.,.,-2.9,.,.,-5.5

# From PubChem BioAssay
